Screening data: PubChem, several laboratories
Efflux pump inh – blocks antifungal efflux pumps in multiplex yeast assay; actives 0.44% (n = 330,000); S. cerevisiae Candida pump triplex, Nile Red efflux; AID 485275; inhibition, % at 10 µM;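 active = plate passing quality check with inhibition over a set limit, or well fluorescence over plate mean plus 4 SD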;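 note: Nile Red retained in pooled yeast measured as flow cytometry median fluorescence; 0% = buffer negative control and 100% = Enniatin B positive control; higher means more Nile Red kept so more efflux inhibition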
C2C12 statin – suppressors of simvastatin-induced myotoxicity in C2C12 myotubes; ATP luminescence, 48 h; scaled: DMSO 0, geranylgeraniol control 100; rescue of ATP level, % at 7.49 µM; actives 0.78% (n = 330,000);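 active = mean ATP rescue above about 67%, or every replicate alone reaching that limit, limit read from the data, passing the limit was not always enough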;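 note: myotubes were challenged with 10 µM simvastatin during compound exposure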
Mot1-301 SUMO – blocks SUMOylation pathway, rescuing yeast Mot1-301 growth | S. cerevisiae Mot1-301 growth rescue, ATP luminescence, 38.5C; percent above DMSO median, 100 means doubled | growth rescue, % at 18.8 µM | actives 1% (n = 320,000);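 active = every valid replicate shows activation above 250% relative to neutral control wells; inactive = the rest, any valid replicate at or below 250%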;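 note: OY570 slx delta 5 strain wells were the positive control but not used for scaling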
Cneo AK release – Cryptococcus neoformans lysis via adenylate kinase release | lysis activity, % at 15 µM | actives 0.2% (n = 360,000) | C. neoformans lysis, adenylate kinase release luminescence, 4 h; normalised: neutral wells 0, clomiphene wells 100;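 active = mean lysis activity across replicates of at least 80%, whatever share of replicates individually reach that level; inactive = mean lysis activity below 80%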
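Assay system: log-phase C. neoformans yeast / Quantity: yeast cell density of 5 × 10^6 cells/mL / Medium: fresh YPD growth medium / Compound: single dose / Timing: static 4 h at 37 °C with compound, 1 h detection / Measured by: adenylate kinase release luminescence / Read-out: lysis from increased AK signal / Benchmarks: Clomiphene as positive lysis control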
* = called active by the depositor; . = no result given. Compounds with a hit are over-represented: about 1.8% of the library has one in this group of screens.

SMILES	Efflux pump inh	C2C12 statin	Mot1-301 SUMO	Cneo AK release
Cc1cc(C)c2c(CN3CCN(Cc4ccc5c(c4)OCO5)CC3)cc(=O)oc2c1	-0.2	150.3*	-7.1	-2.4
O=C1C(=O)N(CCO)C(c2ccccc2)/C1=C(\O)c1ccccc1 (stereo not given)	0.2	11.8	-17.4	-3.0
C[C@@H]1CN([C@H](C)CO)C(=O)c2cc(NC(=O)CCC(F)(F)F)ccc2O[C@@H](C)CCCCO[C@@H]1CN(C)C(=O)c1ccncc1	.	.	.	88.9*
Cc1cc(C)n(CC(=O)Nc2ccccc2)n1	0.0	.	-5.5	0.4
Cc1c(OCC(=O)OC(C)C)ccc2c3c(c(=O)oc12)CCC3	-0.1	-3.5	-6.9	3.9
COCCCN1C(=O)C(=O)/C(=C(/O)c2ccc(OC)cc2)C1c1cccc(OC)c1 (stereo not given)	-0.1	125.1*	-22.3	.
Cc1ccc(S(=O)(=O)NNC(=O)c2snnc2C)cc1	-0.2	128.0*	.	-0.4
COc1ccc(NC(=O)C(=O)NCCC2=CCCCC2)c(OC)c1	-0.1	-13.7	-10.3	-0.7
CCCOc1ccc(N2C(=O)CC(N3CCN(c4ccccc4F)CC3)C2=O)cc1 (stereo not given)	0.2	1.2	30.3	-0.5
COC(=O)c1c(C)oc2ccc(NS(=O)(=O)c3cc(OC)ccc3OC)cc12	-0.1	121.5*	-12.2	-1.9
O=C(C[C@@H]1C[C@H]2c3cc(NC(=O)c4cccnc4)ccc3O[C@H]2[C@@H](CO)O1)NCCc1ccccc1	.	-3.8	.	10.9
Cc1ccc(CNC(=O)CN(C2CCCCC2)S(C)(=O)=O)cc1	-0.1	-16.3	-1.6	3.6
CCCCC(=O)N1CCCC(c2nc3c(nnn3Cc3cc(C)ccc3C)c(=O)[nH]2)C1 (stereo not given)	-0.1	5.7	-5.9	4.9
Cc1cccc(Nc2nc(CC(=O)O)cs2)c1	-0.1	128.2*	23.7	2.5
COc1ccc(S(=O)(=O)N[C@H]2CC[C@@H](CCNC(=O)CN3CCOCC3)O[C@@H]2CO)cc1	.	3.1	.	1.5
O=C(NC(=O)N1CCN(C(c2ccccc2)c2ccccc2)CC1)c1ccccc1	0.0	.	51.2	1.7
O=C(Nc1ccc(S(=O)(=O)N2CCOCC2)cc1)c1ccc([N+](=O)[O-])o1	0.0	87.7*	79.8	1.6
CCN(CC)CC(=O)n1c2c(c3ccccc31)CCCC2	-0.1	123.9*	.	-0.3
COc1ccccc1-c1cc(C(F)(F)F)nc(S(=O)(=O)CCCC(=O)N2CCOCC2)n1	0.2	90.2*	11.0	3.9
CCc1nc2nc(C)c(NS(=O)(=O)c3cccs3)c(=O)n2[nH]1	-0.4	20.2	203.3	1.9
O=c1c2c(nc3nc(NCc4cccc(Cl)c4)[nH]n13)CCC2	0.0	.	-16.2	4.8
COc1ccc(S(=O)(=O)N(C)C[C@@H]2Oc3ncc(-c4cc5ccccc5o4)cc3C(=O)N([C@H](C)CO)C[C@@H]2C)cc1	.	12.1	.	-2.2
Cc1c(Cl)c(C(=O)NC2C3CC4CC(C3)CC2C4)nn1C (stereo not given)	0.1	-12.4	48.5	5.0
COc1cc(OC)c(C(=O)O/N=C(\N)c2ccc(C)cc2)cc1OC	0.0	-31.7	15.2	-3.7
O=C(c1ccc(NC2=NC3CS(=O)(=O)CC3S2)cc1)N1CCc2ccccc2C1 (stereo not given)	0.0	-8.5	-2.4	-1.5
SMILES	Efflux pump inh	C2C12 statin	Mot1-301 SUMO	Cneo AK release
Cc1ccc(-n2c(=O)cc(N3CCN(C(=O)c4ccco4)CC3)[nH]c2=O)cc1	0.3	101.8*	80.0	2.3
COCc1cn(CC[C@@H]2CC[C@@H](NC(=O)Nc3ccc4c(c3)OCO4)[C@H](CO)O2)nn1	.	0.8	.	6.5
CC(C)NC(=O)NCC[C@H]1CC[C@H](NC(=O)CN(C)C)[C@H](CO)O1	.	-2.1	.	101.5*
COc1ccc(CN(C)C[C@@H]2Oc3ccc(NC(=O)CCC(F)(F)F)cc3CC(=O)N([C@H](C)CO)C[C@H]2C)cc1	.	102.3*	.	2.2
COc1ccccc1NC(=O)N[C@@H]1CC[C@@H](CCn2cc(C3(O)CCCC3)nn2)O[C@H]1CO	.	-11.2	.	94.3*
CO[C@H]1CN(C)C(=O)c2ccc(NS(=O)(=O)c3ccc(Oc4ccccc4)cc3)cc2OC[C@H](C)NC[C@H]1C	.	-4.9	.	-0.8
O=C(COC(=O)c1cnc(Cl)c(Cl)c1)Nc1cccc(S(=O)(=O)N2CCOCC2)c1	0.1	-0.1	-10.8	0.2
O=C(c1ccccn1)N1N=C2/C(=C/c3ccccc3)CCCC2C1c1ccccc1 (stereo not given)	0.2	.	400.0*	-2.0
O=C(Nc1nccs1)c1ccc(S(=O)(=O)N2CCCCC2)cc1	-0.2	-3.6	-6.6	0.4
NC(CC(=O)O)c1cccc(OCc2ccccc2)c1 (stereo not given)	0.0	66.1*	2.6	7.7
Cc1ccc(Cl)cc1NC(=O)Cn1cccc1	0.0	80.5*	8.5	2.7
O=C(CN1CCC(NC(=O)c2ccccc2F)CC1)Nc1ccc2c(c1)OCO2	-0.5	.	667.1*	.
CC(C)CCN1C(=O)c2ccc(C(=O)Nc3c[nH]c(=O)[nH]c3=O)cc2C1=O	0.3	.	601.3	.
CCOc1ccc(C(=O)Nc2ccc(N3CCN(C)CC3)cc2)cc1	0.1	-6.6	-7.4	-1.9
COc1ccc2c(c1OC)C(=O)O[C@@H]2[C@H]1c2c(cc3c(c2OC)OCO3)CCN1C	0.4	-19.6	749.9*	-0.4
Cc1ccc(S(=O)(=O)N2CCN(S(=O)(=O)c3ccc(C)cc3)C2c2ccccc2)cc1	0.2	138.5*	-6.9	-1.7
O=C(CCn1c(=O)oc2ccccc21)NC1=NCCS1	0.0	-1.6	342.0*	-2.4
COc1ccccc1C(C)NC(=O)C1CCN(S(=O)(=O)c2cccs2)CC1 (stereo not given)	-0.5	1.1	-6.6	0.0
CC(C)(C)NC(=O)[C@@H]1C[C@@H]2CCCC[C@@H]2CN1C[C@@H](O)[C@H](Cc1ccccc1)NC(=O)[C@H](CC(N)=O)NC(=O)c1ccc2ccccc2n1	0.1	-9.9	181.1	-1.3
Cc1ccc(Oc2nc(CN3CCOCC3)nc3sc4c(c23)CCC(C)C4)cc1 (stereo not given)	-0.3	.	80.3	2.6
O=S(=O)(c1cccc(NC(=S)N2CCN(c3ccccc3F)CC2)c1)C(F)F	0.2	.	-19.4	.
CC(C)c1ccc(CNc2nc3nc4c(c(=O)n3[nH]2)CCC4)cc1	-0.1	111.3*	15.4	0.4
COc1ccc(C#Cc2ccc3c(c2)[C@H]2[C@H](CCN2C(=O)c2ccncc2)[C@H](CO)N3)cc1	.	-22.6	.	-9.5
COc1cccc(S(=O)(=O)Nc2ccc3c(c2)[C@H]2C[C@H](CC(=O)N(C)C)O[C@@H](CO)[C@H]2O3)c1	.	-0.9	.	98.8*
COc1cccc(CN2CCN(Cc3nc(-c4cccc(F)c4F)oc3C)CC2=O)c1	-0.2	.	-3.7	.
CCNc1nnc(-c2ccccc2OC)s1	-0.1	.	-4.6	.
